The source of these data is ChEMBL document CHEMBL1126152, “Fluoronaphthyridines as antibacterial agents. 4. Synthesis and structure-activity relationships of 5-substituted-6-fluoro-7-(cycloalkylamino)-1,4-dihydro-4-oxo-1,8- naphthyridine-3-carboxylic acids” (J Med Chem, 1992).

Data set [1] is described as follows: Lethal dose was determined in OF1-strain female Swiss mice after oral administration of the drug. The settings on record: mouse, in vivo.
Data set [2] in a line: Lethal dose was determined in OF1-strain female Swiss mice after intra venous administration of the drug. The conditions noted are these: mouse, in vivo, iv.
Data set [3] relates to Streptococcus pneumoniae. Briefly: animal or person. The class given is functional. The conditions noted are these: in Mus musculus, po, read-out: PD50.
For the next data set, the system named is Proteus mirabilis. Briefly: In vitro for antibacterial activity against Proteus mirabilis. The class given is functional. In a few lines:
(§1)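 MIC by serial 2-fold broth dilution in nutrient broth with an inoculum of 10^6 CFU/mL. Compound range was 0.0005–250 μg/mL. Plates were incubated 18 h at 37 °C. MIC was taken as the lowest concentration preventing visible growth.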

The test system of a further data set is Enterococcus faecalis. Briefly: In vitro for antibacterial activity against Enterococcus faecalis. In kind it is functional. In a few lines: as §1
A further data set concerns Morganella morganii. Nature of the data set: In vitro for antibacterial activity against Morganella morganii. The class given is functional. The method in brief: as §1
The test system of the next data set is Klebsiella pneumoniae. Nature of the data set: In vitro for antibacterial activity against Klebsiella pneumoniae. In kind it is functional. In a few lines: as §1
Another data set deals with Serratia marcescens. Briefly: In vitro for antibacterial activity against Serratia marcescens. The class given is functional. In a few lines: as §1
The subject of data set [4] is Staphylococcus aureus. Nature of the data set: animal or person. In kind it is functional. The conditions noted are these: in Mus musculus, po, read-out: PD50.
Data set [5] deals with Escherichia coli. Nature of the data set: Compound was tested for […] against Escherichia coli A 15119 after oral administration of drug in mice. The conditions noted are these: read-out: PD50. The class given is functional. The method in brief:
(§2)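 Mouse protection test against systemic infection. Compound was dissolved in sterile water and given orally to female OF1-strain Swiss mice weighing 18–25 g, with five mice per group.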

The nature of data set [6]: Partition coefficient (logD). The conditions noted are these: octanol/water.
The subject of a further data set is Enterobacter cloacae. Briefly: In vitro for antibacterial activity against Enterobacter cloacae. In kind it is functional.
Data set [7] deals with Pseudomonas aeruginosa. Nature of the data set: In vitro for antibacterial activity against Pseudomonas aeruginosa. In kind it is functional. The method in brief: as §1
Data set [8] can be described thus: Solubility was measured at PH - 7.2 buffer.
Data set [9] deals with Staphylococcus aureus. Briefly: Antibacterial activity against Staphylococcus aureus. In kind it is functional.
For data set [10], the system named is Escherichia coli. Nature of the data set: In vitro for antibacterial activity against Escherichia coli. The class given is functional. In a few lines:
as §1

Another data set relates to Bacteroides fragilis. Nature of the data set: In vitro for antibacterial activity against […]. In kind it is functional. The method in brief:
as §1

The subject of data set [11] is Pseudomonas aeruginosa. Nature of the data set: Compound was tested for […] against Pseudomonas aeruginosa A 9843 after oral administration of drug in mice,. The class given is functional. The settings on record: read-out: PD50. In a few lines:
as §2

Data set [12] has as its system Streptococcus pneumoniae. Nature of the data set: Antibacterial activity against Streptococcus pneumoniae. In kind it is functional.
Data set [13] in a line: in vivo. The settings on record: mouse, plasma, T1/2.
Data set [14] in a line: % dose recovered in mouse urine. The conditions noted are these: % recovery.
The species named for the next data set is Mus musculus. The settings on record: in vivo.
The subject of another data set is Staphylococcus. Nature of the data set: Compound was tested for […] against Staphylococcus aureus A 15090 after oral administration of drug in value in the parenthesis indicates 95% confidence limits. The class given is functional. The conditions noted are these: read-out: PD50. In a few lines: as §2
In data set [15] the test system is Pseudomonas aeruginosa. Nature of the data set: Compound was tested for […] against Pseudomonas aeruginosa A 9843 after oral administration of drug in mice, value in the parenthesis indicates 95% confidence limits. The class given is functional. The conditions noted are these: read-out: PD50. The method in brief: as §2
Data set [16] can be described thus: in vivo. The conditions noted are these: mouse, plasma.

Values after ≈ are worked out from the molar mass of the structure shown.

Regarding `Cc1c(F)c(N2CC[C@H](N)C2)nc2c1c(=O)c(C(=O)O)cn2C1CC1`, the LD50 in [1] was found to be 2500 mg/kg; in data set [2], 56 mg/kg. Also, the ED50 in the data set on Streptococcus pneumoniae [3] amounted to 19 mg/kg; with Staphylococcus aureus [4] it was 5.5 mg/kg; in the data set on Escherichia coli [5] it was 1.8 mg/kg; in the data set on Pseudomonas aeruginosa [11], 2.8 mg/kg. The MIC against Proteus mirabilis was 0.008 µg/mL (≈ 0.0231 µM); in the data set on Enterococcus faecalis, 0.13 µg/mL (≈ 0.375 µM); in the data set with Morganella morganii, 0.016 µg/mL (≈ 0.0462 µM); in the data set with Klebsiella pneumoniae, 0.004 µg/mL (≈ 0.0115 µM); against Serratia marcescens it was 0.004 µg/mL (≈ 0.0115 µM); against Enterobacter cloacae, 0.002 µg/mL (≈ 0.00577 µM). Further, the MIC with Pseudomonas aeruginosa [7] is 0.25 µg/mL (≈ 0.722 µM); against Staphylococcus aureus [9], 0.004 µg/mL (≈ 0.0115 µM); in the data set on Escherichia coli [10], 0.002 µg/mL (≈ 0.00577 µM); against Bacteroides fragilis it was 0.25 µg/mL (≈ 0.722 µM); in the data set with Streptococcus pneumoniae [12], 0.13 µg/mL (≈ 0.375 µM). In addition, the logD in data set [6] worked out at 0.78. For the same compound, the solubility in data set [8] turned out to be 70 µg/mL (≈ 202 µM).
Compound `Cc1c(F)c(N2CC3CC2CN3)nc2c1c(=O)c(C(=O)O)cn2C(C)(C)C` (stereo unspecified) showed a half-life in the data set “in vivo [13]” of 3.1 h. This compound displayed a dose excreted in data set [14] of 12%. Moreover, the minimal inhibitory concentration (MIC) against Proteus mirabilis is 0.25 µg/mL (≈ 0.668 µM); in the data set with Enterococcus faecalis it was 0.5 µg/mL (≈ 1.34 µM); in the data set with Morganella morganii, 0.13 µg/mL (≈ 0.347 µM); with Klebsiella pneumoniae, 0.06 µg/mL (≈ 0.16 µM); with Serratia marcescens, 0.13 µg/mL (≈ 0.347 µM); against Enterobacter cloacae it was 0.13 µg/mL (≈ 0.347 µM). Further, the MIC with Pseudomonas aeruginosa [7] amounted to 2 µg/mL (≈ 5.34 µM); against Staphylococcus aureus [9], 0.02 µg/mL (≈ 0.0534 µM); against Escherichia coli [10] it was 0.03 µg/mL (≈ 0.0801 µM); against Bacteroides fragilis it was 32 µg/mL (≈ 85.5 µM); against Streptococcus pneumoniae [12], 0.25 µg/mL (≈ 0.668 µM). The compound further displayed an AUC in the data set listed under Mus musculus of 74000 ng·h/mL. For the same compound, the ED50 was determined as 12.5 mg/kg in the data set with Staphylococcus and 4.1 mg/kg with Pseudomonas aeruginosa [15]. In addition, the peak concentration (Cmax) in the data set “in vivo [16]” was found to be 22000 ng/mL.
